# Experimental data taken from ChEMBL document CHEMBL3621119, “Synthesis and Biological Evaluation of Manassantin Analogues for Hypoxia-Inducible Factor 1α Inhibition” (J Med Chem, 2015).
# Calls of active or inactive are those of the source. The calls are words filed in the database; no cut-off is given here.
# Assays:
# [1] = target: T1, Hypoxia inducible factors; HIF-1-alpha, HIF-2-alpha (Homo sapiens, UniProt Q16665+Q99814); assay: Inhibition of HIF1 in human HEK293T cells transfected with pGL3-5HRE-VEGF and pRL-SV40 after 24 hrs by dual luciferase reporter assay relative to normoxic condition; assay type: cell-based; parameters: concentration or dose not given beside the values; conditions: HEK-293T, concentration not given here
# [2] = Cytotoxicity against human HEK293T cells assessed as survival rate at 10 uM after 24 hrs by MTT assay; assay type: cell-based, HEK-293T; conditions: read-out: Survival
# Procedure, shortened: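 HEK-293T cells seeded at 1×10^4 cells/well and grown 24 h, then exposed under hypoxia for 24 h to serially diluted compounds (0.005–10 μM). MTT added and incubated 4 h at 37 °C. Formazan dissolved in DMSO, absorbance read at 540 nm. Survival expressed as % of cells. Three independent experiments.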
# [3] = target: T1, Hypoxia inducible factors; HIF-1-alpha, HIF-2-alpha; assay: Inhibition of HIF1 in human HEK293T cells transfected with pGL3-5HRE-VEGF and pRL-SV40 after 24 hrs by dual luciferase reporter assay; assay type: cell-based; conditions: hek-293t
# Procedure, shortened: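 HEK-293T cells seeded at 5×10^3/well, attached 24 h, then co-transfected with pGL3-5HRE-VEGF firefly luciferase reporter (five HRE copies from human VEGF promoter) and pRL-SV40 Renilla plasmid. Serially diluted compounds applied under 1% O2 for 24 h post-transfection. Dual-Glo read-out, firefly then Renilla luminescence, each after 10 min; firefly normalized to Renilla (RLU). Three independent experiments, mean ± SD.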
# [4] = target: Hypoxia-inducible factor 1-alpha (Homo sapiens) (UniProt Q16665); assay: Inhibition of HIF1alpha in human HEK293T cells assessed as decrease of VEGF mRNA expression under hypoxic condition at 1 uM after 24 hrs by RT-PCR analysis; assay type: cell-based; conditions: HEK-293T
# Chain of Hypoxia-inducible factor 1-alpha (Homo sapiens) (Q16665 whole entry, looked up): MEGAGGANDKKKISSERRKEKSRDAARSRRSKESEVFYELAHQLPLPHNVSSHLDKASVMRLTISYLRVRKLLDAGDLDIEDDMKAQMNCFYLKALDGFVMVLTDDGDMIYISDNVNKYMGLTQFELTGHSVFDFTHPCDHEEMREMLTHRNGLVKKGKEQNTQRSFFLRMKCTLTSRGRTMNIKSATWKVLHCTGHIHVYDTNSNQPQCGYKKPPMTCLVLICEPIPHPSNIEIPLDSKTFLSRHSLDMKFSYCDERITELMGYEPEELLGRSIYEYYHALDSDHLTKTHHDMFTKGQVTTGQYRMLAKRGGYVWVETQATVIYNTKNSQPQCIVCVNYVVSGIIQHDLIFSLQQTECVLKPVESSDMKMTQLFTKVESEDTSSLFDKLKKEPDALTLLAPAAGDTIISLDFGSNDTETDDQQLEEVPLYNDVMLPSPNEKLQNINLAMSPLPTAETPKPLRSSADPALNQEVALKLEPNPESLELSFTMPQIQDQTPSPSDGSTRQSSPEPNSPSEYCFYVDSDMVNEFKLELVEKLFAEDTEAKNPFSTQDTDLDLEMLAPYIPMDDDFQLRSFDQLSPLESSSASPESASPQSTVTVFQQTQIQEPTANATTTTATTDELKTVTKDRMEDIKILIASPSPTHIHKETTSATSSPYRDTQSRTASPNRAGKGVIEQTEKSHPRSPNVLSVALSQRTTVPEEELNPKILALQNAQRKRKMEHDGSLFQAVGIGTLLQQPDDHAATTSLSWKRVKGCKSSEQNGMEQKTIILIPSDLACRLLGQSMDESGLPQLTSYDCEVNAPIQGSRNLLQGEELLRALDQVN
# Procedure, shortened: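 HEK-293T cells given 1 μM compound under hypoxia for 24 h, with a normoxic control. VEGF mRNA measured by real-time PCR on 10-fold diluted cDNA with gene-specific primers. Cycling: 50 °C 2 min, 95 °C 10 min, then 40 cycles of 95 °C 15 s and 60 °C 1 min. Mean CT normalized to β-actin.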
# [5] = target: Hypoxia-inducible factor 1-alpha (Homo sapiens) (UniProt Q16665); assay: Inhibition of HIF-1 alpha in human HEK293T cells under hypoxic condition at 1 uM after 24 hrs by Western blot analysis; assay type: cell-based; conditions: HEK-293T
# Procedure, shortened: (§1)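 HEK-293T cells held under hypoxia (1% O2) or normoxia for 24 h with or without 1 μM compound. Total protein lysates run on SDS-PAGE, transferred to nitrocellulose, blocked in 5% skim milk/TBS-0.1% Tween-20. Probed overnight at 4 °C with primary antibodies (HIF-1α, HIF-1β, Cdk6), then HRP secondary. Chemiluminescent detection, β-actin as loading control.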
# [6] = target: Aryl hydrocarbon receptor nuclear translocator (Homo sapiens) (UniProt P27540); assay: Inhibition of HIF1beta in HEK293T cells under hypoxic condition at 1 uM after 24 hrs by Western blot analysis; assay type: cell-based; conditions: HEK-293T; procedure, shortened: as §1
# Chain of Aryl hydrocarbon receptor nuclear translocator (Homo sapiens) (P27540 whole entry): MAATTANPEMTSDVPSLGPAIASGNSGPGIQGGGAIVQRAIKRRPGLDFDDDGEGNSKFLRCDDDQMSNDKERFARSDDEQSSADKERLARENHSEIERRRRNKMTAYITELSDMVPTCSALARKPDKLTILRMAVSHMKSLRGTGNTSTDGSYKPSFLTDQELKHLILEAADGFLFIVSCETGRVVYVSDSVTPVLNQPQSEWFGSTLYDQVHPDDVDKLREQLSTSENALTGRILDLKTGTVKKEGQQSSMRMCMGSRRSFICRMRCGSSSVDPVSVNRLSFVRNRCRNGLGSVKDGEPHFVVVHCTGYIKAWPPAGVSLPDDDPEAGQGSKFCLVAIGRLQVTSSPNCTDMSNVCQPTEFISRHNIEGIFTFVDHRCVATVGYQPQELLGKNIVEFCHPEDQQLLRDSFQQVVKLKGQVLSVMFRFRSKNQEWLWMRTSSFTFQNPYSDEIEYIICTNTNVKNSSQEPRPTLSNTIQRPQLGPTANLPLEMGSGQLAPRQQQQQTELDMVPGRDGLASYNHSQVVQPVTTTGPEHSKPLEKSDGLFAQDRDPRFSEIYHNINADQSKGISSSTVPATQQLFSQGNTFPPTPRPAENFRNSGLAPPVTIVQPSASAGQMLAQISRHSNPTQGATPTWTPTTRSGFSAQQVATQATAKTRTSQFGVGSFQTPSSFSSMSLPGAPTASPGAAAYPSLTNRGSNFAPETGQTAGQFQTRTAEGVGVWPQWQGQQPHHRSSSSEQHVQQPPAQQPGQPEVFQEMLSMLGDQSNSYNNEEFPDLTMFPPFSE
# [7] = target: Hypoxia-inducible factor 1-alpha (Homo sapiens) (UniProt Q16665); assay: Inhibition of HIF1alpha in human HEK293T cells assessed as decrease of Cdk6 expression under hypoxic condition at 1 uM after 24 hrs by Western blot analysis; assay type: cell-based; conditions: HEK-293T; procedure, shortened: as §1
SMILES,inhibition [1] [%],"viability at 24 h, 10 µM [2] [%]",IC50 [3] [nM],inhibition [4],inhibition [5],inhibition [6],inhibition [7]
COc1ccc(C(=O)COc2cc(C(=O)[C@@H](C)Oc3ccc([C@H]4O[C@H](c5ccc(O[C@H](C)C(=O)c6ccc(OC)c(OCC(=O)c7ccc(OC)c(OC)c7)c6)c(OC)c5)[C@H](C)[C@H]4C)cc3OC)ccc2OC)cc1OC,36,> 80,,,,,
COc1ccc(C(=O)[C@@H](C)Oc2ccc([C@H]3O[C@H](c4ccc(OC)c(OC)c4)[C@H](C)[C@H]3C)cc2OC)cc1OC,82,> 80,3700,,,,
COc1ccc([C@H](COc2ccc([C@H]3O[C@H](c4ccc(OC[C@H](OC)c5ccc(OC)c(OC)c5)c(OC)c4)[C@H](C)[C@H]3C)cc2OC)OC)cc1OC,87,> 80,1930,,,,
COc1ccc(C(=O)[C@@H](C)Oc2ccc([C@H]3O[C@H](c4ccc(O[C@H](C)C(=O)c5ccc(OC)c(O)c5)c(OC)c4)[C@H](C)[C@H]3C)cc2OC)cc1O,78,> 80,2110,,,,
COc1ccc(CCOc2ccc([C@H]3O[C@H](c4ccc(OCCc5ccc(OC)c(OC)c5)c(OC)c4)[C@H](C)[C@H]3C)cc2OC)cc1OC,64,> 80,1440,,,,
COc1cc([C@H]2O[C@H](c3ccc(O[C@H](C)[C@H](O)c4ccccc4)c(OC)c3)[C@H](C)[C@H]2C)ccc1O[C@H](C)[C@H](O)c1ccccc1,79,> 80,590,,,,
COc1cc([C@H]2O[C@H](c3ccc(O[C@H](C)C(=O)c4ccccc4)c(OC)c3)[C@H](C)[C@H]2C)ccc1O[C@H](C)C(=O)c1ccccc1,101,> 80,690,Active,Active,inactive,Active
COc1ccc([C@@H](O)[C@@H](C)Oc2ccc([C@H]3O[C@H](c4ccc(OC)c(OC)c4)[C@H](C)[C@H]3C)cc2OC)cc1OC,113,> 80,320,Active,Active,inactive,Active
COc1ccc([C@@H](OC)[C@@H](C)Oc2ccc([C@H]3O[C@H](c4ccc(O[C@H](C)[C@H](OC)c5ccc(OC)c(OC)c5)c(OC)c4)[C@H](C)[C@H]3C)cc2OC)cc1OC,102,> 80,430,,,,
COc1ccc([C@@H](O)COc2ccc([C@H]3O[C@H](c4ccc(OC[C@H](O)c5ccc(OC)c(OC)c5)c(OC)c4)[C@H](C)[C@H]3C)cc2OC)cc1OC,94,> 80,380,,,,
COc1ccc(C(=O)[C@@H](C)Oc2ccc([C@H]3O[C@H](c4ccc(O[C@H](C)C(=O)c5ccc(OC)c(OC)c5)c(OC)c4)[C@H](C)[C@H]3C)cc2OC)cc1OC,114,> 80,910,,,,
COc1ccc(C(=O)COc2ccc([C@H]3O[C@H](c4ccc(OCC(=O)c5ccc(OC)c(OC)c5)c(OC)c4)[C@H](C)[C@H]3C)cc2OC)cc1OC,93,> 80,350,Active,Active,inactive,Active
